# Laboratory results from ChEMBL document CHEMBL1781959, “Synthesis and in vitro antitumor activity of substituted quinazoline and quinoxaline derivatives: search for anticancer agent” (Eur J Med Chem, 2011).
# Legend:
# TK-10 = test: Cytotoxicity against human TK10 cells after 48 hrs by SRB assay; format: cell-based; details: tk-10, 48 h
# Method in brief: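 NCI-60 five-dose screen. Cells grown in RPMI 1640 with 5% FBS and 2 mM L-glutamine and pre-incubated 24 h; a time-zero plate is TCA-fixed. Drug added at 0.01, 0.1, 1, 10 and 100 µM (DMSO stock) for 48 h at 37 °C, 5% CO2. Fixed with cold TCA (10% final for adherent, 16% for suspension cells), stained with 0.4% SRB, A515. GI50, TGI and LC50 taken from dose-response curves.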
# OVCAR-3 = test: Growth inhibition of human OVCAR3 cells after 48 hrs by SRB assay; format: functional; details: OVCAR-3, 48 h
# Method in brief: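 NCI 60-panel five-dose assay at 0.01, 0.1, 1, 10 and 100 μM. Cells in RPMI 1640 with 5% FBS and 2 mM L-glutamine, preincubated 24 h, with time-zero plates TCA-fixed. Drug exposure 48 h at 37 °C. Read by SRB staining at 515 nm. GI50 is the concentration where [(Ti−Tz)/(C−Tz)]×100 = 50, taken from log concentration versus % growth curves.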
# NCI-H226 = test: Cytotoxicity against human NCI-H226 cells after 48 hrs by SRB assay; format: cell-based; details: nci-h226, 48 h
# Method in brief: (§1)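 NCI-60 five-dose screen in RPMI 1640 with 5% FBS and 2 mM L-glutamine; 5000–40,000 cells/well, 24 h pre-incubation. DMSO stocks diluted to 0.01, 0.1, 1, 10 and 100 μM final; 48 h at 37 °C, 5% CO2. Fixed with TCA (10% final adherent, 16% suspension), stained with 0.4% SRB, A515. GI50, TGI and LC50 taken from time-zero, control and test absorbances.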
# MOLT-4 = test: Cytotoxicity against human MOLT4 cells after 48 hrs by SRB assay; format: cell-based; details: molt-4, 48 h; method in brief: as §1
# HCT-116 = test: Cytotoxicity against human HCT116 cells after 48 hrs by SRB assay; format: cell-based; details: hct-116, 48 h; method in brief: as §1
compound,measurement,setting,value
O=c1c2ccccc2nc(-c2ccco2)n1/N=C/c1ccccc1Cl,LC50,TK-10,> 100 µM
same,GI50,OVCAR-3,4.12 µM
same,TGI,OVCAR-3,6.87 µM
same,LC50,NCI-H226,> 100 µM
same,LC50,MOLT-4,> 100 µM
same,LC50,HCT-116,> 100 µM
